Compounds with a hit are over-represented: about 4% of the library has one in this group of screens.
rRNA inh HTS = reduced GFP signal of wild-type E. coli, primary screen, bacterial rRNA inhibitor project, GFP/RFP fluorescence, OD600, single point | E. coli WT GFP vs humanized-ribosome RFP mutants, 24 h; active compounds read low; DMSO median 0, no signal -100 | GFP signal change (wild-type ribosome), % (concentration not given with the values) | hit rate 1.6% among 350,000 | AID 720706, 2013;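 active means significant combined selectivity score with lowered wild-type GFP, culture density cut under 30%, mutant RFP and density less affected; inactive means any of these conditions unmet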
C2C12 statin = suppressors of statin myotoxicity in C2C12 myotubes, primary screen, cell-based, single point, plate reader; hit rate 0.78% among 330,000; C2C12 myotubes + simvastatin, ATP luminescence, 48 h; scaled: DMSO 0, geranylgeraniol control 100; AID 602340, 2012; rescue of ATP level, % at 7.49 µM;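 active means mean ATP rescue above about 67%, or every replicate alone reaching that limit, limit read from the data, passing the limit was not always enough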;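 further: myotubes were challenged with 10 µM simvastatin during compound exposure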
SIRT5 block = SIRT5 desuccinylase inhibitors, primary screen, biochemical, fluorescence imaging, single point, set 5; NAD-dependent protein deacylase sirtuin-5, mitochondrial (Homo sapiens), Q9NXA8; inhibition, % at 15 µM; Purified SirT5, succinyl-peptide AMC, trypsin-coupled fluorescence; hit rate 1.1% among 330,000; in the data active means inhibition above about 15%
Target sequence (Q9NXA8 whole entry, looked up): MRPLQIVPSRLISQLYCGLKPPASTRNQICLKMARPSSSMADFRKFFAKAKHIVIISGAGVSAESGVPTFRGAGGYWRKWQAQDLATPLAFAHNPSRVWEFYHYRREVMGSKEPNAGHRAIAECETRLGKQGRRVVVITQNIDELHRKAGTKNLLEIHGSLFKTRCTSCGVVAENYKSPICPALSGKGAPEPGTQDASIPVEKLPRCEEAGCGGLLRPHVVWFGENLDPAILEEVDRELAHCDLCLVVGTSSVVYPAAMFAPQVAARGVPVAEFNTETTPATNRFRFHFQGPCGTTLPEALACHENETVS
E-sel inducer = E-selectin induction in HUVECs, primary screen, imaging, HUVEC, immunofluorescence imaging, single point | P16581 | activation, % at 7.58 µM | hit rate 0.37% among 260,000 | normalized: neutral wells 0, TNF-alpha wells 100;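 active means mean E-selectin-positive cell signal at least 10% of the positive control, reached in at least 60% of replicates, without over 20% cell loss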
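assay system = HUVEC, human umbilical vein endothelial cells | input = 3,000 HUVEC seeded per well | medium = EGM-2 growth medium on 0.1% gelatin-coated wells | dosing = one compound dose added by pin transfer | signal = immunofluorescence imaging | read-out basis = % PE-positive cells | control set = TNF-alpha, DMSO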
FN deposition inh = inhibitors of fibronectin matrix deposition, primary screen, AH1F cells, Alexa488-fibronectin fluorescence, plate reader. AH1F fibroblasts, overnight. inhibition, % at 12.6 µM. hit rate 0.086% among 350,000. AID 743247, 2014;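 active means mean inhibition across replicates of 30% or more, regardless of how many single replicates reach that level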
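Material: AH1F fibroblasts assembling fluorescent fibronectin matrix; amount: 10000 AH1F cells/well; medium: DMEM, 2% serum; reagent: Alexa488-fibronectin, 24 nM final in well; dosing: single compound dose, delivered by pin transfer; incubation: 1 h adhesion, overnight exposure; detection: fluorescence after three HBSS washes, excitation 485 nm, emission 525 nm; measure: fibronectin deposition inhibition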
FGF22 binding = binders of human FGF22 protein, primary screen, FGF22 synaptogenesis inhibitor project, biophysical, thermal shift, single point; hit rate 1.5% among 340,000; AID 651658, 2012; recombinant FGF22 thermal shift, SYPRO orange fluorescence; percent of sucrose octasulfate shift, DMSO zero; Fibroblast growth factor 22 (Homo sapiens), Q9HCT0; activity (Tm shift, normalised), % at 9.99 µM;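 active means mean Tm shift, scaled 0 neutral to 100 positive control, at about 1.3% or above, every replicate too, limit read from the data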
Target sequence (Q9HCT0 whole entry, looked up): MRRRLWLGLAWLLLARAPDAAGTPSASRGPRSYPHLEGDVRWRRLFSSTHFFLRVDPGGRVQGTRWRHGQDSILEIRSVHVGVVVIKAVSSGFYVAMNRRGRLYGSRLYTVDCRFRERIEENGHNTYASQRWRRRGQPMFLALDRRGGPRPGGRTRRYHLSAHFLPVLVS
Hits are given with their value; 0 = inactive; - = not tested or not shown; ! = not confirmed by another sample.

SMILES	rRNA inh HTS	C2C12 statin	SIRT5 block	E-sel inducer	FN deposition inh	FGF22 binding
CN(CCCn1ccc(NC(=O)OCc2ccccc2)nc1=O)Cc1ccco1	0	0	25.2	0	-	0
CCN(C(=O)c1ccc(Cl)c([N+](=O)[O-])c1)c1ccccc1	0	-	0	-	-	0
CCOC(=O)C1CCN(C(=O)c2cc3c(=O)n4cccc(C)c4nc3s2)CC1	-19	0	0	-	0	0
CCOC(=O)/C(=N\Nc1ccccc1)P(=O)(c1ccccc1)c1ccccc1	-37	0	0	0	0	0
Cc1ccc(C(=O)NCC(=O)Nc2ccncc2)cc1C	0	0	0	204	0	0
C=CCOc1c(Br)cc(/C=C2/NC(=S)N(C(C)=O)C2=O)cc1OC	0	-	0	-	0	0
CCCC(CCC(=O)Nc1ccn(-c2ccccc2)n1)C(=O)O (configuration not stated)	0	-	0	-	0	0
COc1ccc(-c2cn3cc(C)ccc3n2)cc1F	-30.6	0	0	0	0	0
C/C=C/c1ccc2c(c1)O[C@H](CN(C)C(=O)NC1CCCC1)[C@@H](C)CN([C@H](C)CO)S2(=O)=O	0	0	0	0	0	0
O=C(Cc1ccncc1)N1CC(=O)N2[C@@H](CO)[C@H](c3ccc(C4=CCCC4)cc3)[C@@H]2C1	0	-	0	0	-	-
O=C(O)c1c[nH]c2ccc(S(=O)(=O)N3CCOCC3)cc12	-	107	-	0	0	-
COc1cccc(CN(C)C(=O)c2ccc(S(=O)(=O)Nc3cccc(C)c3C)cc2)c1OC	-	0	17.3	0	0	0
C[C@@H]1CN([C@@H](C)CO)C(=O)c2cc(-c3ccccc3F)cnc2O[C@@H]1CN(C)C(=O)C1CC1	0	0	0	0	-	0
Cc1nnc(SCCOc2ccccc2)s1	0	-	0	0	0	44.1
CS(=O)(=O)N1CCN(c2ccc(NC(=O)c3ccc([N+](=O)[O-])o3)cc2)CC1	0	0	0	0	36.0	0
CCc1ccc(S(=O)(=O)Nc2ccc(O)c3c(=O)cc(-c4ccccc4Cl)oc23)cc1	0	0	-	0	0	19
O=C(O)c1cc(-c2ccco2)nn1-c1cccc(Cl)c1	0	-	0	0	0	43.2
O=C(NNC(=O)c1cc(-c2ccccc2)nc2ccccc12)c1csc(N2CCOCC2)n1	-37.2	0	0	0	0	0
COc1ccc(NS(=O)(=O)c2cc([N+](=O)[O-])ccc2N/N=C/c2c(C)[nH]c3ccccc23)cc1	0	0	0	0	0	0
Cc1ccc(NC(=O)/C(=C\c2cccnc2)NC(=O)c2ccco2)cc1	-	0	-	-	0	-
CC(C)CC#Cc1cnc2c(c1)C(=O)N([C@H](C)CO)C[C@@H](C)[C@H](CN(C)Cc1ccccc1F)O2	0	0	0	0	0	0
COc1cnc(-c2ccccn2)nc1Oc1cccc(Cl)c1	-	0	-	-	0	-
CCOC(=O)c1cncc(NC(=O)c2ccccc2)c1	-	95.4	-	-	-	-
COc1ccc(NC(=O)N(C)C[C@H]2Oc3c(NC(=O)c4nc5ccccc5s4)cccc3C(=O)N([C@@H](C)CO)C[C@@H]2C)cc1	0	-	0	0	0	0
O=C1OC(OC2CCCCC2)(c2ccccc2)c2ccccc21 (configuration not stated)	-21.9	0	0	-	-	0
SMILES	rRNA inh HTS	C2C12 statin	SIRT5 block	E-sel inducer	FN deposition inh	FGF22 binding
Cc1nn(-c2ccccc2)c(C)c1NC(=O)COc1ccc2ccccc2c1	-19.6	0	0	-	-	0
COCCCN(C(=S)Nc1cc(Cl)cc(Cl)c1)C(C)c1ccccn1 (configuration not stated)	-39	0	0	-	0	0
CC1(C)CC(NC(=O)c2sc3cc(Cl)ccc3c2Cl)CC(C)(C)N1	0	-	0	0	0	43.4
CCC(=O)Nc1ccc2c(c1)OC[C@@H](C)N(Cc1ccccc1F)C[C@@H](C)[C@@H](OC)CN(C)C2=O	0	0	29.8!	0	0	0
CCNC(=O)[C@H]1[C@H](CO)[C@H]2Cn3c(ccc(-c4ccc(F)cc4)c3=O)[C@H]2N1Cc1cc(F)ccc1F	0	0	0	0	-	0
COc1ccc(C(=O)Nc2ccc3c(c2)C(=O)N(C)C[C@H](OC)[C@H](C)CN[C@H](C)CO3)cc1	0	0	0	0	0	0
O=C(Cn1cnc2c(NCc3ccccc3)ncnc21)NCc1ccc2c(c1)OCO2	0	0	26.7	0	0	0
Cc1[nH]c2ccccc2c1/C=N/Nc1ccccc1[N+](=O)[O-]	-20.3	-	0	0	0	1.9
CCNC(=O)C[C@@H]1CC[C@@H]2[C@@H](COc3ccc(NC(=O)Nc4cccc(OC)c4)cc3C(=O)N2C)O1	0	0	-	76	0	0
Cc1nnc(Nc2ccc(C(=O)O)cc2)[nH]c1=O	0	-	0	-	0	-
CC(=O)N(c1nc(CCl)cs1)c1cccc(C)c1C	-	0	0	0	0	0
Cc1ccc(S(=O)(=O)NCCCCCC(=O)Nc2c(C)n(C)n(-c3ccccc3)c2=O)cc1	0	0	0	-	0	43
C=CC[C@@H](CC(=O)OC(C)(C)C)C(=O)OC[C@H]1CCCN1C(=O)[C@@H](CC=C)CC(=O)N[C@H](CO)Cc1ccccc1	0	0	0	0	0	0
O=C(c1ccc([N+](=O)[O-])cc1)N(Cc1ccccc1)Cc1ccccc1	-26	0	0	0	0	0
CCC1C(c2ccccc2)N(C)C(c2ccccc2)CC1(O)c1ccccc1 (configuration not stated)	0	-	0	-	0	44.0
Cc1csc(N/N=C/c2ccccn2)n1	-31.6	0	0	0	0	-
Cc1ccc(CC(=O)Nc2ccncc2)cc1	0	0	0	-	0	44
C(=N\Nc1ncnc2nc[nH]c12)/c1cccs1	0	0	0	-	0	43.3
CCN(c1cccc2ccccc12)S(=O)(=O)c1ccc(Cl)nc1	-22	-	0	-	0	0
O=S(=O)(c1ccc(F)cc1)N1CCc2ccccc21	0	0	0	-	0	0
C[C@@H]1CN([C@H](C)CO)C(=O)c2cc(Br)cnc2O[C@H]1CN(C)C(=O)c1ccccn1	0	0	0	0	0	0
CC(C)(C)[C@@H]1C=C(C(=O)N2CCCCCCC2)O[C@H](OCc2ccc(CO)cc2)C1	-	-	0	-	-	0
CCOc1cc(-c2nc3ccccc3s2)ccc1O	-35	0	0	0	0	-
Cc1ccc(C(=O)Nc2c(C)n(C)n(-c3ccccc3)c2=O)cc1	0	-	0	-	0	44
CCOC(=O)c1ccc(NC(=O)c2ccco2)cc1	0	0	16.8	-	0	0
